According to paper PMC6172447 (iScience, 2018):

How the values were obtained:
[1] = system: U2OS cells stably expressing EGFP-DFCP1; test: Omegasome formation, EGFP-DFCP1 puncta by live-cell fluorescent microscopy; format: cell-based, human
Summary of the method: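 U2OS cells stably expressing EGFP-DFCP1 were given vehicle or 100 nM AZD8055, with or without 5 μM test compound, for 2.5 hr. They were imaged live by fluorescence microscopy in the green FITC channel. EGFP-DFCP1 objects per cell were counted in 20–25 cells per condition. Mean ± SEM; two-tailed unpaired t test.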

[2] = system: U2OS cells; test: Autophagic turnover, BafA1-induced LC3B-II accumulation by immunoblotting; format: cell-based, human
[3] = system: U2OS cells; test: Phagophore formation, endogenous ATG12 immunofluorescence; format: cell-based, human
[4] = system: nutrient-starved murine embryonic fibroblasts; settings: 1 μM, ref Petherick et al., 2015; cited from earlier work
[5] = system: ULK1; settings: ref Egan et al., 2015; cited from earlier work
[6] = system: AMPK; test: KinaseProfiler radiometric assay, AMPK; format: biochemical, human; settings: selectivity profiling, 40 nM ULK-101 or 15 nM ULK-100
[7] = system: 327 recombinant human kinases; test: KinaseProfiler radiometric selectivity profiling, wild-type human kinase panel; format: biochemical; settings: 326 non-ULK1 kinases; 500 nM SBI-0206965, 40 nM ULK-101, or 15 nM ULK-100
[8] = 5 μM ULK-101 co-treatment with 100 nM AZD8055, 2.5 hr

In the case of `COc1ccc(-c2ccc3c(N4CCOC[C@@H]4C)nc(N4CCOC[C@@H]4C)nc3n2)cc1CO` [AZD8055, reference compound], the “Increase in abundance of DFCP1-positive puncta” value ([1]; 100 nM AZD8055, 2.5 hr, vs vehicle) is reported as “over 3 fold”, the “Increase in BafA1-induced LC3B-II accumulation” value ([2]; 100 nM AZD8055, within 1 hr) is reported as “over 2 fold” and the ATG12-positive puncta formation ([3]; 100 nM AZD8055, 2.5 hr) is reported as “distinct ATG12-positive puncta”.

In the case of `CN1CCc2cc(Nc3ncc(C4CC4)c(NCCCNC(=O)C4CCC4)n3)ccc2C1` [MRT68921], the “Effect on BafA1-induced LC3-II accumulation” value [4] is listed as “block BafA1-induced LC3-II accumulation”.

In the case of `CNC(=O)c1ccccc1Oc1nc(Nc2cc(OC)c(OC)c(OC)c2)ncc1Br` [SBI-0206965], the “Effect on Beclin 1 Ser15 phosphorylation in cells” value [5] is listed as “reduce Beclin 1 Ser15 phosphorylation”.

For `CC(C)[C@H](NC(=O)c1cc(-c2cnn3cc(-c4ccc(OCCN5CCCCC5)cc4)cnc23)cs1)C(F)(F)F` [ULK-100], the “AMPK inhibition in vitro” value [6] was “inhibited”.

In the case of `O=C(N[C@@H](C1CC1)C(F)(F)F)c1cc(-c2cnn3cc(-c4ccc(F)cc4)cnc23)cs1` [ULK-101], the “AMPK inhibition in vitro” value [6] is reported as “spared”, the “Effect on AZD8055-induced formation of DFCP1-positive structures” value [1, 8] is reported as “completely abrogated” and the “Number of other kinases inhibited at least 75% as well as ULK1” value [7] is reported as “four”. For the same compound, the “Effect on AZD8055-induced increase of BafA1-induced LC3B-II accumulation” value ([2]; 5 μM ULK-101 with 100 nM AZD8055, 3 hr) was “negated” and the “Effect on AZD8055-induced ATG12-positive puncta” value [3, 8] was “strongly suppressed”.
